Key:
Conditions in all cases: in vivo
Rattus norvegicus [1] = assay: The biodistribution of the [125I]-labeled compound in rats after intravenous injection was evaluated in lung at 1.00 hrs (ID.kg/g); assay type: ADME, organism-based
Summary of the method: (§1)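 Male Sprague-Dawley rats (250–300 g), under ether anesthesia, given 10–15 μCi of the NCA ¹²⁵I-labeled agent iv in 0.1 mL saline. Groups of N = 3 were killed at 0.25, 1 or 4 h. Blood and tissues were removed, weighed and counted in a γ-well scintillation counter. Values are mean % ID·kg/g (range).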

Rattus norvegicus [2] = assay: The biodistribution of the [125I]-labeled compound in rats after intravenous injection was evaluated in fat at 1.00 hrs; value ranges from 0.08-0.12 (ID.kg/g); assay type: ADME, organism-based, Adipose tissue
Summary of the method: (§2)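 Male Sprague-Dawley rats (250–300 g) under ether anesthesia were given an iv injection of no-carrier-added 125I-labelled agent (10–15 μCi in 0.1 mL saline). The agent was iodinated with chloramine-T in acetate buffer and purified by C-18 HPLC. Groups of N = 3 were killed at 0.25, 1 and 4 h. Blood and tissues were weighed and γ-counted. Values are % ID·kg/g, mean (range).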

Rattus norvegicus [3] = assay: The biodistribution of the [125I]-labeled compound in rats after intravenous injection was evaluated in heart at 1.00 hrs; value ranges from 0.11-0.13 (ID.kg/g); assay type: ADME, organism-based; summary of the method: as §2
Rattus norvegicus [4] = assay: The biodistribution of the [125I]-labeled compound in rats after intravenous injection was evaluated in thyroid at 4.00 hrs; value ranges from 2.48-3.53 (ID.kg/g); assay type: ADME, organism-based, Thyroid gland
Summary of the method: (§3)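 Male Sprague-Dawley rats (250–300 g) under ether anesthesia given iv 0.1 mL saline containing 10–15 μCi of NCA ¹²⁵I-labeled agent (chloramine-T iodination, HPLC-purified). Groups of 3 killed at 0.25, 1 and 4 h. Blood and tissues excised, weighed and γ-counted. Values are mean (range) of % injected dose × body mass (kg) per gram of tissue.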

Rattus norvegicus [5] = assay: The biodistribution of the [125I]-labeled compound in rats after intravenous injection was evaluated in kidney at 0.25 hr; value ranges from 0.31-0.38 (ID.kg/g); assay type: ADME, organism-based; summary of the method: as §1
Rattus norvegicus [6] = assay: The biodistribution of the [125I]-labeled compound in rats after intravenous injection was evaluated in adrenal at 1.00 hrs; value ranges from 0.12-0.19 (ID.kg/g); assay type: ADME, organism-based; summary of the method: as §2
Rattus norvegicus [7] = assay: The biodistribution of the [125I]-labeled compound in rats after intravenous injection was evaluated in brain at 4.00 hrs (ID.kg/g); assay type: ADME, organism-based; summary of the method: as §2
Rattus norvegicus [8] = assay: The biodistribution of the [125I]-labeled compound in rats after intravenous injection was evaluated in fat at 0.25 hr; value ranges from 0.07-0.09 (ID.kg/g); assay type: ADME, organism-based, Adipose tissue; summary of the method: as §2
Rattus norvegicus [9] = assay: The biodistribution of the [125I]-labeled compound in rats after intravenous injection was evaluated in lung at 4.00 hrs (ID.kg/g); assay type: ADME, organism-based; summary of the method: as §1
Rattus norvegicus [10] = assay: The biodistribution of the [125I]-labeled compound in rats after intravenous injection was evaluated in muscle at 0.25 hrs; value ranges from 0.06-0.07 (ID.kg/g); assay type: ADME, organism-based, Muscle tissue; summary of the method: as §3
Rattus norvegicus [11] = assay: The biodistribution of the [125I]-labeled compound in rats after intravenous injection was evaluated in liver at 0.25 hr; value ranges from 0.24-0.40 (ID.kg/g); assay type: ADME, organism-based; summary of the method: as §1
Rattus norvegicus [12] = assay: The biodistribution of the [125I]-labeled compound in rats after intravenous injection was evaluated in adrenal at 4.00 hrs; value ranges from 0.11-0.13 (ID.kg/g); assay type: ADME, organism-based; summary of the method: as §2
Rattus norvegicus [13] = assay: The biodistribution of the [125I]-labeled compound in rats after intravenous injection was evaluated in heart at 0.25 hrs; value ranges from 0.10-0.11 (ID.kg/g); assay type: ADME, organism-based; summary of the method: as §2
Rattus norvegicus [14] = assay: The biodistribution of the [125I]-labeled compound in rats after intravenous injection was evaluated in kidney at 1.00 hrs; value ranges from 0.28-0.33 (ID.kg/g); assay type: ADME, organism-based; summary of the method: as §1
Rattus norvegicus [15] = assay: The biodistribution of the [125I]-labeled compound in rats after intravenous injection was evaluated in muscle at 4.00 hrs (ID.kg/g); assay type: ADME, organism-based, Muscle tissue; summary of the method: as §3
Rattus norvegicus [16] = assay: The biodistribution of the [125I]-labeled compound in rats after intravenous injection was evaluated in brain at 0.25 hrs; value ranges from 0.19-0.26 (ID.kg/g); assay type: ADME, organism-based
Rattus norvegicus [17] = assay: The biodistribution of the [125I]-labeled compound in rats after intravenous injection was evaluated in heart at 4.00 hrs; value ranges from 0.12-0.14 (ID.kg/g); assay type: ADME, organism-based; summary of the method: as §1
Rattus norvegicus [18] = assay: The biodistribution of the [125I]-labeled compound in rats after intravenous injection was evaluated in blood at 1.00 hrs (ID.kg/g); assay type: ADME, organism-based; summary of the method: as §2
Rattus norvegicus [19] = assay: The biodistribution of the [125I]-labeled compound in rats after intravenous injection was evaluated in lung at 0.25 hrs (ID.kg/g); assay type: ADME, organism-based; summary of the method: as §1
Rattus norvegicus [20] = assay: The biodistribution of the [125I]-labeled compound in rats after intravenous injection was evaluated in muscle at 1.00 hrs; value ranges from 0.03-0.05 (ID.kg/g); assay type: ADME, organism-based, Muscle tissue; summary of the method: as §3
Rattus norvegicus [21] = assay: The biodistribution of the [125I]-labeled compound in rats after intravenous injection was evaluated in adrenal at 0.25 hrs; value ranges from 0.22-0.37 (ID.kg/g); assay type: ADME, organism-based; summary of the method: as §2
Rattus norvegicus [22] = assay: The biodistribution of the [125I]-labeled compound in rats after intravenous injection was evaluated in brain at 1.00 hrs; (ID.kg/g); assay type: ADME, organism-based; summary of the method: as §2
Rattus norvegicus [23] = assay: The biodistribution of the [125I]-labeled compound in rats after intravenous injection was evaluated in thyroid at 1.00 hrs value ranges from 2.04-2.76( ID.kg/g); assay type: ADME, organism-based, Thyroid gland; summary of the method: as §3
Rattus norvegicus [24] = assay: The biodistribution of the [125I]-labeled compound in rats after intravenous injection was evaluated in fat at 4.00 hrs; value ranges from 0.06-0.07 (ID.kg/g); assay type: ADME, organism-based, Adipose tissue; summary of the method: as §2
Rattus norvegicus [25] = assay: The biodistribution of the [125I]-labeled compound in rats after intravenous injection was evaluated in blood at 4.00 hrs (ID.kg/g); assay type: ADME, organism-based; summary of the method: as §2
Rattus norvegicus [26] = assay: The biodistribution of the [125I]-labeled compound in rats after intravenous injection was evaluated in thyroid at 0.25 hrs (ID.kg/g); assay type: ADME, organism-based, Thyroid gland; summary of the method: as §3
Rattus norvegicus [27] = assay: The biodistribution of the [125I]-labeled compound in rats after intravenous injection was evaluated in blood at 0.25 hrs (ID.kg/g); assay type: ADME, organism-based; summary of the method: as §2
Rattus norvegicus [28] = assay: The biodistribution of the [125I]-labeled compound in rats after intravenous injection was evaluated in liver at 4.00 hrs; value ranges from 0.19-0.21 (ID.kg/g); assay type: ADME, organism-based; summary of the method: as §1
Rattus norvegicus [29] = assay: The biodistribution of the [125I]-labeled compound in rats after intravenous injection was evaluated in liver at 1.00 hrs; value ranges from 0.27-0.47 (ID.kg/g); assay type: ADME, organism-based; summary of the method: as §1
Rattus norvegicus [30] = assay: The biodistribution of the [125I]-labeled compound in rats after intravenous injection was evaluated in kidney at 4.00 hrs; value ranges from 0.14-0.21 (ID.kg/g); assay type: ADME, organism-based; summary of the method: as §1

## CN1CCN(c2ccc(I)cc2)CC1
Rattus norvegicus [1]
  Biodistribution: 0.2%
Rattus norvegicus [2]
  Biodistribution: 0.12%
Rattus norvegicus [3]
  Biodistribution: 0.13%
Rattus norvegicus [4]
  Biodistribution: 3.53%
Rattus norvegicus [5]
  Biodistribution: 0.38%
Rattus norvegicus [6]
  Biodistribution: 0.19%
Rattus norvegicus [7]
  Biodistribution: 0.05%
Rattus norvegicus [8]
  Biodistribution: 0.09%
Rattus norvegicus [9]
  Biodistribution: 0.09%
Rattus norvegicus [10]
  Biodistribution: 0.07%
Rattus norvegicus [11]
  Biodistribution: 0.4%
Rattus norvegicus [12]
  Biodistribution: 0.13%
Rattus norvegicus [13]
  Biodistribution: 0.11%
Rattus norvegicus [14]
  Biodistribution: 0.33%
Rattus norvegicus [15]
  Biodistribution: 0.02 %ID·kg/g
Rattus norvegicus [16]
  Biodistribution: 0.26%
Rattus norvegicus [17]
  Biodistribution: 0.14%
Rattus norvegicus [18]
  Biodistribution: 0.04%
Rattus norvegicus [19]
  Biodistribution: 0.22%
Rattus norvegicus [20]
  Biodistribution: 0.05%
Rattus norvegicus [21]
  Biodistribution: 0.37%
Rattus norvegicus [22]
  Biodistribution: 0.05%
Rattus norvegicus [23]
  Biodistribution: 2.76%
Rattus norvegicus [24]
  Biodistribution: 0.07%
Rattus norvegicus [25]
  Biodistribution: 0.02 % ID·kg/g
Rattus norvegicus [26]
  Biodistribution: 0.96%
Rattus norvegicus [27]
  Biodistribution: 0.04 % ID·kg/g
Rattus norvegicus [28]
  Biodistribution: 0.21%
Rattus norvegicus [29]
  Biodistribution: 47%
Rattus norvegicus [30]
  Biodistribution: 0.21%

— ChEMBL document CHEMBL1123589, “Phenylpiperazine-based radiopharmaceuticals for brain imaging. 3. Synthesis and evaluation of radioiodinated 1-alkyl-4-phenylpiperazines” (J Med Chem, 1987)
